This is a sample that favours compounds with a hit; in the whole collection about 12% have one here.
ABCB1 inh – human ABCB1 inhibition, ABCG2 as counter-screen; P08183; CCRF-Adr cells, JC-1 efflux, flow cytometry; inhibition, % at 6.6 µM; 0.067% of 190,000 active; in the data active = inhibition above about 40%;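 also: 0% = vehicle and 100% = reference inhibitor; higher value means more JC-1 retained so stronger ABCB1 efflux block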
Lmaj promast – Leishmania major promastigote growth inhibition | Leishmania major promastigotes, resazurin fluorescence viability | inhibition, % at 10 µM | 9% of 200,000 active | AID 1063; in the data active = inhibition above about 50%;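 also: promastigotes grown with compound for 44 hours at 28 °C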
ABCG2 block – human ABCG2 inhibition, ABCB1 as counter-screen. 0.1% of 190,000 active. IgMXP3 cells, JC-1 efflux, flow cytometry. inhibition, % at 6.6 µM;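 active = inhibition above 80%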;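 also: 0% = DMSO and 100% = nicardipine control wells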
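Measure – % inhibition of efflux relative to nicardipine and DMSO · Test system – ABCG2 IgMXP3 and barcoded ABCB1 CCRF-Adr cell mix · Control set – nicardipine as high control, DMSO as low control · Compound – one concentration, 6.6 µM final · Signal – flow cytometry of retained JC-1 fluorescence · Timing – 10 min exposure at 25 °C with rotation, no wash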
WT yeast gro inh – growth inhibition of WT yeast, mitochondrial fusion screen. mitochondrial fusion phenotypic screen, WT strain. inhibition, % at 10 µM. 2.1% of 190,000 active. AID 1362; in the data active = inhibition above about 58%; tested in S. cerevisiae
RAM inhibit – inhibitors of the yeast RAM network; S. cerevisiae dse1pr::URA3 reporter, 5-FOA growth OD615, 2 d; analog-sensitive cbk1-as2 kinase mutant strain; inhibition, % at 50 µM; AID 868; 1.8% of 190,000 active;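 active = inhibition above a set limit, 3 SD over mean compound inhibition, cut at about 8.4% in these data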;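 also: 0% = DMSO-only wells with no growth and 100% = 10 µM 1-NA-PP1 full growth; inhibition rescues growth on 5-FOA so higher OD means more RAM inhibition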
Starred values were filed as active, the others as inactive; x = not tested or not shown.

SMILES	ABCB1 inh	Lmaj promast	ABCG2 block	WT yeast gro inh	RAM inhibit
COc1ccc(C2=NC(c3ccccc3)CO2)cc1 (configuration not stated)	0	-5	0	-4	-1
Cc1cc(OCC(O)CN2C(C)CCCC2C)ccc1C(C)C (configuration not stated)	1	97*	-1	15	1
Cc1cccc2sc(NNC(=O)c3ccc(S(=O)(=O)N4CCc5ccccc5C4)cc3)nc12	-1	99*	-2	-11	4
Cc1ccc(OCC(=O)NCCc2c[nH]c3ccccc23)cc1	0	13	3	1	1
CCC(C)Nc1nc(-c2cccc(OC)c2O)nc2ccccc12 (configuration not stated)	3	59*	27	6	0
Cc1nn(C)c(C)c1C1C(C#N)=C(N)OC2=C1C(=O)CCC2 (configuration not stated)	0	-2	-1	-14	1
CCc1ccccc1NC(=S)N=Nc1c(O)n(C)c2ccc(S(=O)(=O)N3CCOCC3)cc12	-1	-2	-2	72*	7
O=C1/C(=C\c2ccncc2)SC(=S)N1C1CCCCC1	-1	65*	-4	13	3
Cc1ccc(NC(=O)C2CCCN(C(=O)c3ccc(Cl)cc3)C2)cc1S(=O)(=O)N1CCOCC1 (configuration not stated)	2	13	11	0	2
O=C(COC(=O)c1ccccc1Nc1ccccc1)c1ccccc1	0	1	4	41	9.8*
CCOC(=O)C(=O)Nc1ccccc1C(=O)NCc1ccccc1	0	19	10	-4	0
CCOc1ccccc1N1CCN(S(=O)(=O)c2ccc3c4c(cccc24)C(=O)N3)CC1	-1	74*	24	24	4
O=C(Nc1nnc(-c2ccc(F)cc2)o1)c1cc(Cl)sc1Cl	-2	62*	-8	64	-1
CC(Oc1ccc(Cl)cc1Cl)c1nc(-c2ccc(NC(=O)c3ccco3)cc2)no1 (configuration not stated)	0	4	0	85*	4
Cc1c(NC(=O)COC(=O)C2(c3ccc(F)cc3)CCCC2)c(=O)n(-c2ccccc2)n1C	1	-9	-1	-3	4
COc1cc(Cl)ccc1NC(=O)COc1ccccc1C(=O)NN	0	31	2	-11	0
Cc1cc(OCC(=O)Nc2ccc(S(=O)(=O)NC3=NCCCCC3)cc2)c(C(C)C)cc1Cl	5	71*	10	35	6
NC(=O)CSc1nccn1Cc1ccc(Cl)cc1	0	-4	0	3	2
CC(C)(C)C(=O)N1N=C(c2ccc(NS(C)(=O)=O)cc2)CC1c1cccs1 (configuration not stated)	1	25	3	2	2
CCOC(=O)N1CCN(C(=O)C(CC)c2ccccc2)CC1 (configuration not stated)	0	0	0	-11	0
OC(COCc1ccc2c(c1)OCO2)CN1CCCCC1 (configuration not stated)	2	-7	3	-3	2
COc1cccc(OC)c1C(=O)Oc1ccc2c(c1)O/C(=C\c1ccncc1)C2=O	2	94*	10	-14	3
COc1ccccc1NC(=O)Nc1ccncc1	0	97*	10	11	2
Cn1c(CCN2CCN(c3ccccc3)CC2)nc2cc(NC(=O)c3ccco3)ccc21	1	13	0	76*	1
CC(=O)c1cc2c(cc1NC(=O)C1CCC1)OCO2	1	-4	4	0	0
SMILES	ABCB1 inh	Lmaj promast	ABCG2 block	WT yeast gro inh	RAM inhibit
CCOC(=O)c1c(C)oc2c1c(C(c1cccnc1)N1CCCCC1)c(O)c1ccccc12 (configuration not stated)	0	98*	2	71*	1
CN(C)c1ncc(S(=O)(=O)c2ccc(Cl)cc2)c(-c2ccccc2)n1	1	-4	10	5	5
CC1CCCCN1S(=O)(=O)c1ccc(C(=O)Nc2nnc(-c3ccccc3Cl)o2)cc1 (configuration not stated)	-1	99*	2	22	2
Cc1cc(C(=O)CN2C(=O)C(=O)N(Cc3ccccc3)C2=O)c(C)n1-c1ccc2c(c1)OCCO2	1	-5	3	12	3
CC(C)CCNc1nnnc2c1sc1nc(N3CCOCC3)c3c(c12)CC(C)(C)SC3	1	57*	0	45	1
CCCC1CCC(c2nc(-c3cccnc3)no2)CC1 (configuration not stated)	0	-4	0	31	-1
COc1ccccc1OCC(=O)NNC(=O)C(=O)N1CCCC1	0	-9	8	-2	0

Screening results from PubChem BioAssay.
